Test results: ChEMBL document CHEMBL4665864, “Indole acrylonitriles as potential anti-hyperglycemic agents: Synthesis, α-glucosidase inhibitory activity and molecular docking studies” (Bioorg Med Chem, 2020)

Assay: Inhibition of Saccharomyces cerevisiae alpha-glucosidase using p-nitrophenyl-alpha-D-glucopyranoside as substrate preincubated with enzyme for 5 mins followed by substrate addition and measured after 30 mins by microplate reader analysis
Conditions: not given; call rule not given here
Procedure, shortened: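 Yeast enzyme solution 2.5 U mL-1 and p-NPG made up in 0.07 M phosphate buffer, pH 6.8. Enzyme, buffer and test compound preincubated 5 min at 37 °C, then 10 mM p-NPG stock added and incubated 30 min at 37 °C. Reaction stopped with 0.2 M Na2CO3, p-nitrophenol read at 405 nm. Percent inhibition taken against buffer-only control; IC50 from dose-response curves of compounds giving ≥50% inhibition.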

| SMILES | IC50 |
| --- | --- |
| N#C/C(=C\c1ccc2ccccc2c1)C(=O)c1c[nH]c2ccccc12 | Not Active |
| N#C/C(=C\c1cccc([N+](=O)[O-])c1)C(=O)c1c[nH]c2ccccc12 | Not Active |
| N#C/C(=C\c1cccc(OCc2ccccc2)c1)C(=O)c1c[nH]c2ccccc12 | Not Active |
| COc1ccc(/C=C(\C#N)C(=O)c2c[nH]c3ccccc23)c(F)c1 | Not Active |
| N#C/C(=C\c1cccnc1)C(=O)c1c[nH]c2ccccc12 | Not Active |
| CN(C)c1ccc(/C=C(\C#N)C(=O)c2c[nH]c3ccccc23)cc1 | Not Active |
| N#C/C(=C\c1ccc(-c2ccccc2)cc1)C(=O)c1c[nH]c2ccccc12 | Not Active |
| Cc1ccccc1/C=C(\C#N)C(=O)c1c[nH]c2ccccc12 | Not Active |
| N#C/C(=C\c1c(Cl)cccc1Cl)C(=O)c1c[nH]c2ccccc12 | Not Active |

Results, then the molecule that gave them:

| IC50 | SMILES |
| --- | --- |
| Not Active | N#C/C(=C\c1ccc(Cl)cc1)C(=O)c1c[nH]c2ccccc12 |
| Not Active | N#C/C(=C\c1ccncc1)C(=O)c1c[nH]c2ccccc12 |
| Not Active | N#C/C(=C\c1cc(Cl)cc(Cl)c1O)C(=O)c1c[nH]c2ccccc12 |
| Not Active | N#C/C(=C\c1ccc(OCc2ccccc2)cc1)C(=O)c1c[nH]c2ccccc12 |
| Not Active | N#C/C(=C\c1ccco1)C(=O)c1c[nH]c2ccccc12 |

Same assay, conditions: read-out: IC50

| SMILES | IC50 |
| --- | --- |
| N#C/C(=C\c1cccc2ccccc12)C(=O)c1c[nH]c2ccccc12 | 600 nM |
| COc1cccc(/C=C(\C#N)C(=O)c2c[nH]c3ccccc23)c1Cl | 950 nM |
| C[C@H]1O[C@H](O[C@H]2[C@H](O)[C@@H](O)[C@@H](O[C@H]3[C@H](O)[C@@H](O)C(O)O[C@@H]3CO)O[C@@H]2CO)[C@H](O)[C@@H](O)[C@@H]1N[C@H]1C=C(CO)[C@@H](O)[C@H](O)[C@H]1O (some centres not stated) [ACARBOSE] | 2910 nM |

The next lines start with the values.

| IC50 | SMILES |
| --- | --- |
| 880 nM | N#C/C(=C\c1ccc([N+](=O)[O-])cc1)C(=O)c1c[nH]c2ccccc12 |
| 530 nM | COc1cc(/C=C(\C#N)C(=O)c2c[nH]c3ccccc23)cc(OC)c1Br |
| 1020 nM | COc1ccc(/C=C(\C#N)C(=O)c2c[nH]c3ccccc23)cc1OCc1ccccc1 |
| 1360 nM | N#C/C(=C\c1ccc2ccc3cccc4ccc1c2c34)C(=O)c1c[nH]c2ccccc12 |
| 1190 nM | N#C/C(=C\c1ccccc1OCc1ccccc1)C(=O)c1c[nH]c2ccccc12 |
